The list is not random: actives were taken first. Their share in the collection is about 1.4%.
HTR5A ag ctr = activates human HTR5A in OPRM1-OPRD1 agonist counter-screen. P47898. HTR5A agonist assay, luminescence, cell-based. activation, % at 9.3 µM. 340,000 compounds, 0.61% hits. AID 504692; in the data active = activation mostly above about 9.5%, no sharp cut-off; inactive = mostly below about 7.6%;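 also: 0% = cells with vehicle only and 100% = reference agonist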
Hep lipid drop = modulators of hepatic lipid droplet formation; 240,000 compounds, 0.4% hits; inhibition, % at 6.5 µM; AML12 mouse hepatocytes, oleate lipid droplets, BODIPY imaging;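 active = lipid droplet intensity inhibited by at least 50%, with more than 500 cells counted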
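material = mouse AML12 hepatocyte cell line, fixed after treatment | also added = 100 µM oleic acid challenge | doses = compound at 6.5 µM only | schedule = overnight exposure | technique = Image-based BODIPY and DAPI two-channel analysis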
HTR5A inv ag = inverse agonist of human HTR5A in OPRM1-OPRD1 counter-screen. AID 504634. 340,000 compounds, 0.083% hits. P47898. HTR5A cell line, luminescence, inverse agonism. inhibition, % at 9.3 µM; in the data active = inhibition mostly above about 23%, no sharp cut-off; inactive = mostly below about 18%;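 also: 0% = cells with DMSO and 100% = no-cell wells with DMSO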
MOR-DOR ag = OPRM1-OPRD1 heterodimerization agonism | cells, luminescence | activation, % at 9.3 µM | 340,000 compounds, 0.3% hits; in the data active = activation above about 18%;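 also: 0% = vehicle-treated cells and 100% = reference agonist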
OPRM1-OPRD1 inv = inverse agonists of human mu-delta opioid receptor heterodimerization | P35372+P41143 | cell-based MOR-DOR heterodimer luminescence, inverse agonism | inhibition, % at 9.3 µM | 340,000 compounds, 0.21% hits | AID 504357; in the data active = inhibition above about 22%, passing the limit was not always enough;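 also: 0% = cells with DMSO and 100% = wells without cells with DMSO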
* hit, by the source's call; i = inactive; . = not tested or not shown.

SMILES	HTR5A ag ctr	Hep lipid drop	HTR5A inv ag	MOR-DOR ag	OPRM1-OPRD1 inv
Cc1cc(NC(=O)CSc2nc3cc(C)c(C)cc3cc2C)no1	4	1	-10	1	-5
CCN(CC)CCNC(=O)c1cc2c(s1)-c1ccccc1SC2	13*	-1	-48	4	-21
CN1CCN(c2ccc(NC(=O)c3ccc(Br)o3)cc2)CC1	0	6	3	1	-4
Cc1nn(Cc2ccccc2)c(C)c1C(=O)N1CCN(S(=O)(=O)/C=C/c2ccccc2)CC1	-1	.	3	-3	11
CCOc1ccccc1NC(=O)CCC(=O)O	1	.	-11	-1	5
COc1ccc(NC(=O)c2[nH]c(C)c(C(C)=O)c2C)cc1Cl	0	.	-6	0	2
Cc1cccc(NS(=O)(=O)c2cccc3cccnc23)n1	13*	-29	-40	0	0
C[C@H](NC(=O)c1ccco1)C(=O)NNC(=O)c1ccc(F)cc1	-1	.	4	-4	23
Cn1ncc2c(O/N=C(\N)c3ccc(C(F)(F)F)cc3)ncnc21	48*	1	1	39*	-196
O=C(c1cc(Br)c(Br)s1)N1CCc2ccccc2C1	1	.	-7	7	-28
Cc1c(OCC(=O)NCc2ccncc2)ccc2c3c(c(=O)oc12)CCC3	12*	5	-46	-4	20
CCC(CC)NC(=O)c1nn(Cc2ccccc2)c(=O)c2ccccc12	9.8*	-14	-26	5	-35
NS(=O)(=O)c1ccc(NNC(=O)c2ccccc2C(=O)O)cc1	.	-14	.	.	.
N#CC1=C(N)OC2=C(CCc3ccccc32)C1c1ccccc1 (stereo not given)	6	101*	10	5	-25
Cc1cccc2c1-c1sc(C(=O)NCCCN3CCC(C)CC3)cc1CO2	11*	-7	6	4	-22
CSc1ccccc1OCc1cc(C(=O)N2CCC(Oc3cccnc3)CC2)no1	5	-23	-18	-1	6
COc1ccc(NC(=O)c2[nH]c(C)c(C(C)=O)c2C)cc1	12*	8	2	2	-9
N#CC(C#N)=C1C=CC=CN1/C(=C\c1ccco1)C(=O)c1ccc(-c2ccccc2)cc1	-4	-65	6	-3	15
O=C(NCCc1c[nH]c2ccccc12)C(F)(F)F	14*	.	-73	-2	11
O=C1C(SCCO)=C(SCCO)C(=O)c2ccccc21	-10	.	41*	1	-7
CC(C)(C)OC(=O)NOCC(=O)N(Cc1ccccc1)CC(O)COc1ccccc1 (stereo not given)	2	.	-5	3	-17
O=S(=O)(c1ccccc1C(F)(F)F)N1CCN(S(=O)(=O)c2ccccc2C(F)(F)F)CC1	2	-15	4	0	0
COc1ccc(/C=N/n2cnnc2)cc1Oc1nc(Cl)ncc1F	12*	5	-30	0	1
O=C(Nc1ccc(S(=O)(=O)NC2=NCCCCC2)cc1)c1ccc(Cl)cc1Cl	1	.	-3	0	2
CCn1c(=O)n(CC)c2cc(S(N)(=O)=O)ccc21	-4	.	9	-1	8
SMILES	HTR5A ag ctr	Hep lipid drop	HTR5A inv ag	MOR-DOR ag	OPRM1-OPRD1 inv
C=CCn1c(=O)c2ccccc2n2c(SCC(=O)NCC)nnc12	0	5	2	-1	7
CC[C@]1(C(=O)OC)[C@H]2C(=O)N(Cc3ccccc3)C(=O)[C@H]2[C@H]2CN=C(SCC3CC3)N21	5.3*	.	-18	-2	9
NC(=O)C1(Nc2ccc(Br)cc2)CCCC1	2	.	-8	-1	4
CN1C(=O)c2ccc(C(=O)Nc3ccccc3O)cc2C1=O	-1	-6	3	-3	14
Cn1cccc1/C=C(/C#N)C(N)=S	-4	7	2	-7	37*
c1ccc(CNc2nc(NCc3ccccc3)c3ccccc3n2)cc1	19*	-16	-48	40*	-205
NS(=O)(=O)c1ccc(NC(=O)COC(=O)c2cn(-c3ccccc3)nc2-c2ccc(F)cc2)cc1	12*	5	-43	4	-19
Cc1cccc(NC(=S)N/N=C/c2ccc(Cl)c([N+](=O)[O-])c2)c1	9.3*	.	-22	8	-44
CCCCn1c(N)c(N(CCOC)C(=O)CN(C)S(=O)(=O)c2ccc(C)cc2)c(=O)[nH]c1=O	1	.	-2	-1	4

Compound activity deposited in PubChem by several laboratories.
